Marks after values point to notes of the source that are not given here. Residues, ends and D or L forms follow the SMILES beside them.
Columns and labels:
[1] = Single-dose i.v. pharmacokinetics in a vervet; type: in vivo, vervet/African green monkey (Chlorocebus aethiops sabaeus); conditions: 3 mg/kg single i.v. bolus, n=1
Outline: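 Adult male vervet given a single 3 mg/kg i.v. bolus of test compound. Blood was sampled at 0.5, 1, 4, 8, 24, 48, 72, 96, 120 and 192 h. Clarified plasma was diluted 1:10 into 5% formic acid-5% acetonitrile and quantified by UPLC with photodiode array detection. Noncompartmental analysis used nominal times; λz was fitted over up to the last four log-linear points.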

[2] = Serum biochemistry of rats at the end of treatment; type: in vivo, Sprague-Dawley rats; conditions: median (IQR)

Compound: CC[C@H](C)[C@@H]1NC(=O)[C@@H]2CSSC[C@H](NC(=O)[C@H](CCCNC(=N)N)NC(=O)[C@@H]3CSSC[C@H](NC1=O)C(=O)N[C@@H]([C@@H](C)O)C(=O)N[C@@H](CCCNC(=N)N)C(=O)NCC(=O)N[C@@H](Cc1ccccc1)C(=O)N3)C(=O)N[C@@H](CC(C)C)C(=O)N[C@H]1CSSC[C@H](NC(=O)[C@H](C(C)C)NC(=O)CNC(=O)[C@H](CCCNC(=N)N)NC(=O)[C@H](CCCNC(=N)N)NC1=O)C(=O)N[C@@H](CCCNC(=N)N)C(=O)N2 [RTD-1, Rhesus theta (θ) defensin-1] (HELM PEPTIDE1{G.F.C.R.C.L.C.R.R.G.V.C.R.C.I.C.T.R}$PEPTIDE1,PEPTIDE1,3:R3-16:R3|PEPTIDE1,PEPTIDE1,5:R3-14:R3|PEPTIDE1,PEPTIDE1,7:R3-12:R3|PEPTIDE1,PEPTIDE1,1:R1-18:R2$$$V2.0)
- AUCτ [1]: 21,949 ng · h/mL
- CL [1]: 2.27 mL/min/kg
- MRT [1]: 4.71 h
- Vss [1]: 0.639 L/kg
- λz [1]: 0.204 h⁻¹
- A/G ([2]; female, 5 mg/kg/day): 2.1 (0.2)
- ALP ([2]; female, 5 mg/kg/day): 92.0 (21.0) U/L
- ALT ([2]; female, 5 mg/kg/day): 35.0 (7.0) U/L
- AST ([2]; female, 5 mg/kg/day): 139.0 (35.0) U/L
- Albumin ([2]; female, 5 mg/kg/day): 3.9 (0.3) g/dL
- CK ([2]; female, 5 mg/kg/day): 792.0 (198.0) U/L
- Calcium ([2]; female, 5 mg/kg/day): 9.8 (0.2) mg/dL
- Chloride ([2]; female, 5 mg/kg/day): 105.0 (2.0) mmol/L
- Cholesterol ([2]; female, 5 mg/kg/day): 55.0 (15.0) mg/dL
- Creatinine ([2]; female, 5 mg/kg/day): 0.3 (0.0) mg/dL
- GGT ([2]; female, 5 mg/kg/day): 0.0 (0.0) U/L
- Globulin ([2]; female, 5 mg/kg/day): 1.8 (0.1) g/dL
- Glucose ([2]; female, 5 mg/kg/day): 97.0 (16.0) mg/dL
- Phos ([2]; female, 5 mg/kg/day): 7.3 (0.8) mg/dL
- Potassium ([2]; female, 5 mg/kg/day): 4.9 (0.4) mmol/L
- Sodium ([2]; female, 5 mg/kg/day): 143.0 (1.0) mmol/L
- T-Bil ([2]; female, 5 mg/kg/day): 0.0 (0.0) mg/dL
- TP ([2]; female, 5 mg/kg/day): 5.8 (0.5) g/dL
- Triglycerides ([2]; female, 5 mg/kg/day): 25.0 (7.0) mg/dL
- Urea N ([2]; female, 5 mg/kg/day): 20.0 (2.0) mg/dL
- A/G ([2]; female, 10 mg/kg/day): 2.2 (0.2)
- ALP ([2]; female, 10 mg/kg/day): 109.5 (30.5) U/L
- ALT ([2]; female, 10 mg/kg/day): 32.5 (6.0) U/L
- AST ([2]; female, 10 mg/kg/day): 122.0 (14.3) U/L
- Albumin ([2]; female, 10 mg/kg/day): 3.9 (0.1) g/dL
- CK ([2]; female, 10 mg/kg/day): 473.5 (211.3) U/L
- Calcium ([2]; female, 10 mg/kg/day): 10.0 (0.3) mg/dL
- Chloride ([2]; female, 10 mg/kg/day): 105.0 (2.0) mmol/L
- Cholesterol ([2]; female, 10 mg/kg/day): 55.0 (26.5) mg/dL
- Creatinine ([2]; female, 10 mg/kg/day): 0.3 (0.0) mg/dL
- GGT ([2]; female, 10 mg/kg/day): 0.0 (0.0) U/L
- Globulin ([2]; female, 10 mg/kg/day): 1.8 (0.2) g/dL
- Glucose ([2]; female, 10 mg/kg/day): 99.0 (5.5) mg/dL
- Phos ([2]; female, 10 mg/kg/day): 7.1 (0.8) mg/dL
- Potassium ([2]; female, 10 mg/kg/day): 5.1 (0.5) mmol/L
- Sodium ([2]; female, 10 mg/kg/day): 142.5 (1.0) mmol/L
- T-Bil ([2]; female, 10 mg/kg/day): 0.0 (0.0) mg/dL
- TP ([2]; female, 10 mg/kg/day): 5.7 (0.4) g/dL
- Triglycerides ([2]; female, 10 mg/kg/day): 26.0 (11.5) mg/dL
- Urea N ([2]; female, 10 mg/kg/day): 21.0 (1.8) mg/dL
- A/G ([2]; female, 20 mg/kg, day 2): 3.0 (0.4)^c^,^d^,^e
- ALP ([2]; female, 20 mg/kg, day 2): 142.0 (34.5)^d^,^e U/L
- ALT ([2]; female, 20 mg/kg, day 2): 62.0 (28.5)^c^,^d^,^e U/L
- AST ([2]; female, 20 mg/kg, day 2): 397.0 (345.5)^d^,^e U/L
- Albumin ([2]; female, 20 mg/kg, day 2): 3.0 (0.6)^d^,^e g/dL
- CK ([2]; female, 20 mg/kg, day 2): 1,506.0 (2,604.5) U/L
- Calcium ([2]; female, 20 mg/kg, day 2): 10.3 (0.6)^c^,^d mg/dL
- Chloride ([2]; female, 20 mg/kg, day 2): 104.0 (3.0) mmol/L
- Cholesterol ([2]; female, 20 mg/kg, day 2): 52.0 (6.5) mg/dL
- Creatinine ([2]; female, 20 mg/kg, day 2): 0.5 (0.2)^c^,^d^,^e mg/dL
- GGT ([2]; female, 20 mg/kg, day 2): 4.0 (5.5)^c^,^d^,^e U/L
- Globulin ([2]; female, 20 mg/kg, day 2): 1.0 (0.3)^c^,^d^,^e g/dL
- Glucose ([2]; female, 20 mg/kg, day 2): 218.0 (70.0)^c^,^d^,^e mg/dL
- Phos ([2]; female, 20 mg/kg, day 2): 9.3 (5.0) mg/dL
- Potassium ([2]; female, 20 mg/kg, day 2): 4.9 (0.7) mmol/L
- Sodium ([2]; female, 20 mg/kg, day 2): 141.0 (2.5)^c mmol/L
- T-Bil ([2]; female, 20 mg/kg, day 2): 0.0 (0.0) mg/dL
- TP ([2]; female, 20 mg/kg, day 2): 3.9 (0.8)^c^,^d^,^e g/dL
- Triglycerides ([2]; female, 20 mg/kg, day 2): 106.0 (36.5)^c^,^d^,^e mg/dL
- Urea N ([2]; female, 20 mg/kg, day 2): 20.0 (3.0) mg/dL
- A/G ([2]; male, 5 mg/kg/day): 2.2 (0.3)
- ALP ([2]; male, 5 mg/kg/day): 212.0 (40.3) U/L
- ALT ([2]; male, 5 mg/kg/day): 40.0 (9.8) U/L
- AST ([2]; male, 5 mg/kg/day): 133.0 (34.0) U/L
- Albumin ([2]; male, 5 mg/kg/day): 3.8 (0.0) g/dL
- CK ([2]; male, 5 mg/kg/day): 765.5 (395.5) U/L
- Calcium ([2]; male, 5 mg/kg/day): 9.8 (0.4) mg/dL
- Chloride ([2]; male, 5 mg/kg/day): 104.5 (1.8) mmol/L
- Cholesterol ([2]; male, 5 mg/kg/day): 70.5 (10.3) mg/dL
- Creatinine ([2]; male, 5 mg/kg/day): 0.2 (0.1) mg/dL
- GGT ([2]; male, 5 mg/kg/day): 0.0 (0.0) U/L
- Globulin ([2]; male, 5 mg/kg/day): 1.7 (0.2) g/dL
- Glucose ([2]; male, 5 mg/kg/day): 72.5 (16.3) mg/dL
- Phos ([2]; male, 5 mg/kg/day): 8.5 (0.5) mg/dL
- Potassium ([2]; male, 5 mg/kg/day): 5.2 (0.2) mmol/L
- Sodium ([2]; male, 5 mg/kg/day): 144.0 (1.8) mmol/L
- T-Bil ([2]; male, 5 mg/kg/day): 0.0 (0.0) mg/dL
- TP ([2]; male, 5 mg/kg/day): 5.5 (0.2) g/dL
- Triglycerides ([2]; male, 5 mg/kg/day): 37.0 (21.5) mg/dL
- Urea N ([2]; male, 5 mg/kg/day): 16.5 (4.0) mg/dL
- A/G ([2]; male, 10 mg/kg/day): 2.4 (0.2)
- ALP ([2]; male, 10 mg/kg/day): 212.5 (51.5) U/L
- ALT ([2]; male, 10 mg/kg/day): 32.5 (4.5) U/L
- AST ([2]; male, 10 mg/kg/day): 113.5 (16.8) U/L
- Albumin ([2]; male, 10 mg/kg/day): 3.7 (0.2) g/dL
- CK ([2]; male, 10 mg/kg/day): 612.5 (254.8) U/L
- Calcium ([2]; male, 10 mg/kg/day): 9.7 (0.2) mg/dL
- Chloride ([2]; male, 10 mg/kg/day): 105.0 (1.0) mmol/L
- Cholesterol ([2]; male, 10 mg/kg/day): 66.0 (14.3) mg/dL
- Creatinine ([2]; male, 10 mg/kg/day): 0.3 (0.1) mg/dL
- GGT ([2]; male, 10 mg/kg/day): 0.0 (0.0) U/L
- Globulin ([2]; male, 10 mg/kg/day): 1.6 (0.2) g/dL
- Glucose ([2]; male, 10 mg/kg/day): 83.0 (6.8) mg/dL
- Phos ([2]; male, 10 mg/kg/day): 8.6 (1.0) mg/dL
- Potassium ([2]; male, 10 mg/kg/day): 5.1 (0.3) mmol/L
- Sodium ([2]; male, 10 mg/kg/day): 144.0 (0.0) mmol/L
- T-Bil ([2]; male, 10 mg/kg/day): 0.0 (0.0) mg/dL
- TP ([2]; male, 10 mg/kg/day): 5.4 (0.3) g/dL
- Triglycerides ([2]; male, 10 mg/kg/day): 29.0 (5.3) mg/dL
- Urea N ([2]; male, 10 mg/kg/day): 19.0 (3.5) mg/dL
- A/G ([2]; male, 20 mg/kg, day 2): 2.7 (0.1)^c^,^d^,^e
- ALP ([2]; male, 20 mg/kg, day 2): 232.0 (45.0) U/L
- ALT ([2]; male, 20 mg/kg, day 2): 74.0 (38.0)^d^,^e U/L
- AST ([2]; male, 20 mg/kg, day 2): 245.0 (100.0)^d^,^e U/L
- Albumin ([2]; male, 20 mg/kg, day 2): 2.7 (0.0)^c^,^d^,^e g/dL
- CK ([2]; male, 20 mg/kg, day 2): 707.0 (615.0) U/L
- Calcium ([2]; male, 20 mg/kg, day 2): 9.4 (0.5)^d mg/dL
- Chloride ([2]; male, 20 mg/kg, day 2): 101.0 (1.0)^c^,^d^,^e mmol/L
- Cholesterol ([2]; male, 20 mg/kg, day 2): 67.0 (7.0) mg/dL
- Creatinine ([2]; male, 20 mg/kg, day 2): 0.4 (0.1)^c^,^d^,^e mg/dL
- GGT ([2]; male, 20 mg/kg, day 2): 0.0 (0.0) U/L
- Globulin ([2]; male, 20 mg/kg, day 2): 1.0 (0.0)^c^,^d^,^e g/dL
- Glucose ([2]; male, 20 mg/kg, day 2): 175.0 (35.0)^c^,^d^,^e mg/dL
- Phos ([2]; male, 20 mg/kg, day 2): 9.3 (3.8) mg/dL
- Potassium ([2]; male, 20 mg/kg, day 2): 5.1 (0.6) mmol/L
- Sodium ([2]; male, 20 mg/kg, day 2): 140.0 (2.0)^c^,^d^,^e mmol/L
- T-Bil ([2]; male, 20 mg/kg, day 2): 0.1 (0.2) mg/dL
- TP ([2]; male, 20 mg/kg, day 2): 3.7 (0.1)^c^,^d^,^e g/dL
- Triglycerides ([2]; male, 20 mg/kg, day 2): 193.0 (111.0)^c^,^d^,^e mg/dL
- Urea N ([2]; male, 20 mg/kg, day 2): 28.0 (6.0)^c^,^d^,^e mg/dL

— publication PMC8923172 (Antimicrobial Agents and Chemotherapy, 2022)
